These results are taken from ChEMBL document CHEMBL1949548, “A β-tryptase inhibitor with a tropanylamide scaffold to improve in vitro stability and to lower hERG channel binding affinity” (Bioorg Med Chem Lett, 2012).

Series [1] can be described thus: Inhibition of human tryptase-beta using S-2366 as substrate by chromogenic assay.
For series [2], the target named is Cytochrome P450 2D6 (Homo sapiens, UniProt P10635). The series is described as follows: Inhibition of human CYP2D6 using dexotromethorphan as substrate by LC-MS/MS analysis. The class given is ADME. The method in brief:
(§1)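 Direct-acting CYP inhibition was run in human liver microsomes. Activity was read by LC–MS/MS of marker-substrate turnover: midazolam for CYP3A4 and dexotromethorphan for CYP2D6. IC50 values were derived.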

Series [3] addresses Cytochrome P450 3A4 (Homo sapiens, UniProt P08684). The series is described as follows: Inhibition of human CYP3A4 using midazolam as substrate by LC-MS/MS analysis. The class given is ADME. The method in brief:
as §1

Series [4] in a line: Metabolic stability in rat liver microsomes after 20 mins. Type of series: ADME, Microsome. The essentials: (§2)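 Liver microsomal fractions prepared by centrifugation. Compound incubated with the fractions for 20 min before the reaction was stopped. Stability expressed as percent of compound metabolized.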
For series [5], the target named is Voltage-gated inwardly rectifying potassium channel KCNH2 (Homo sapiens, UniProt Q12809). The series is described as follows: Inhibition of human ERG by whole-cell patch clamp electrophysiology assay. The method in brief: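 hERG potassium channel expressed in Chinese hamster ovary cells; channel currents recorded by whole-cell patch clamp electrophysiology.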
(Patch clamp records ionic current or voltage across a cell membrane.)

Series [6] is described as follows: Metabolic stability in human liver microsomes after 20 mins. The class given is ADME, Microsome. The method in brief:
as §2
Background: Liver microsomes are vesicles of endoplasmic reticulum, rich in cytochrome P450 enzymes.

Series [7] is described as follows: Chemical stability in presence of human semicarbazide-sensitive amine oxidase assessed as compound remaining. The class given is physicochemical. The essentials: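 Human semicarbazide-sensitive amine oxidase (hSSAO) stability read as percent of compound remaining after 24 h.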
The target of series [8] is T1, hERG (KCNH2) (Homo sapiens, UniProt Q12809). The series is described as follows: Inhibition of human ERG at 10 uM by whole-cell patch clamp electrophysiology assay. The essentials:
(§3)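 hERG potassium channel expressed in Chinese hamster ovary cells. Channel currents recorded by whole-cell patch clamp electrophysiology, with percent inhibition of current reported.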

The target in series [9] is T1, hERG (KCNH2). As to the kind of experiment: Inhibition of human ERG at 1 uM by whole-cell patch clamp electrophysiology assay. The method in brief:
as §3

Chain of Cytochrome P450 3A4 (P08684 whole entry): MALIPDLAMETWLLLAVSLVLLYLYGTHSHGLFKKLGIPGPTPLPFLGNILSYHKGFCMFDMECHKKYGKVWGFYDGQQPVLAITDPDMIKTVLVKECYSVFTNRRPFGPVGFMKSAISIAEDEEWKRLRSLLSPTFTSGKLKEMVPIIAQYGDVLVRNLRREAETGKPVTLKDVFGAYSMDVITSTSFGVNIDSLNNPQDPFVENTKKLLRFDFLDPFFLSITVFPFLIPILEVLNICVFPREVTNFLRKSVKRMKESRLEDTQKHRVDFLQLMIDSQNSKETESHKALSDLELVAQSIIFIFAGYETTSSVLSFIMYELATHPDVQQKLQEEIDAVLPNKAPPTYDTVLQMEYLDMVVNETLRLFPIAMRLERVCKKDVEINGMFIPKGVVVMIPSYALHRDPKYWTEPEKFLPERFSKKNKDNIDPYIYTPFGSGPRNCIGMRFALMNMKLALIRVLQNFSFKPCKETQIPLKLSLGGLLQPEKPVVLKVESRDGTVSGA
Chain of Cytochrome P450 2D6 (P10635 whole entry): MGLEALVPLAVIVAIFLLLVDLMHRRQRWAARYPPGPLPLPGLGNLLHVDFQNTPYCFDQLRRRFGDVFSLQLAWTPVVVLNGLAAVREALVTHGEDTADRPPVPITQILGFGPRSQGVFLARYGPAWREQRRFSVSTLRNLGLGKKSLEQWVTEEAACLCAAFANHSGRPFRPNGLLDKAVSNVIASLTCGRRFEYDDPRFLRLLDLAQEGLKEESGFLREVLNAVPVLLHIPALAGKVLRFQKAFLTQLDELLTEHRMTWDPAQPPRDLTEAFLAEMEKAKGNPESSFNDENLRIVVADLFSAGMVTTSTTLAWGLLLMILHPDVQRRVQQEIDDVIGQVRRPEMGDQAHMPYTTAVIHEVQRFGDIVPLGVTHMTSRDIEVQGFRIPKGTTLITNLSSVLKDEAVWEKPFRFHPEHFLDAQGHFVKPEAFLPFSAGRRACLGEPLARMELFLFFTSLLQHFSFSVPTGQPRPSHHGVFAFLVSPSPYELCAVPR
T1 sequence (Q12809 whole entry): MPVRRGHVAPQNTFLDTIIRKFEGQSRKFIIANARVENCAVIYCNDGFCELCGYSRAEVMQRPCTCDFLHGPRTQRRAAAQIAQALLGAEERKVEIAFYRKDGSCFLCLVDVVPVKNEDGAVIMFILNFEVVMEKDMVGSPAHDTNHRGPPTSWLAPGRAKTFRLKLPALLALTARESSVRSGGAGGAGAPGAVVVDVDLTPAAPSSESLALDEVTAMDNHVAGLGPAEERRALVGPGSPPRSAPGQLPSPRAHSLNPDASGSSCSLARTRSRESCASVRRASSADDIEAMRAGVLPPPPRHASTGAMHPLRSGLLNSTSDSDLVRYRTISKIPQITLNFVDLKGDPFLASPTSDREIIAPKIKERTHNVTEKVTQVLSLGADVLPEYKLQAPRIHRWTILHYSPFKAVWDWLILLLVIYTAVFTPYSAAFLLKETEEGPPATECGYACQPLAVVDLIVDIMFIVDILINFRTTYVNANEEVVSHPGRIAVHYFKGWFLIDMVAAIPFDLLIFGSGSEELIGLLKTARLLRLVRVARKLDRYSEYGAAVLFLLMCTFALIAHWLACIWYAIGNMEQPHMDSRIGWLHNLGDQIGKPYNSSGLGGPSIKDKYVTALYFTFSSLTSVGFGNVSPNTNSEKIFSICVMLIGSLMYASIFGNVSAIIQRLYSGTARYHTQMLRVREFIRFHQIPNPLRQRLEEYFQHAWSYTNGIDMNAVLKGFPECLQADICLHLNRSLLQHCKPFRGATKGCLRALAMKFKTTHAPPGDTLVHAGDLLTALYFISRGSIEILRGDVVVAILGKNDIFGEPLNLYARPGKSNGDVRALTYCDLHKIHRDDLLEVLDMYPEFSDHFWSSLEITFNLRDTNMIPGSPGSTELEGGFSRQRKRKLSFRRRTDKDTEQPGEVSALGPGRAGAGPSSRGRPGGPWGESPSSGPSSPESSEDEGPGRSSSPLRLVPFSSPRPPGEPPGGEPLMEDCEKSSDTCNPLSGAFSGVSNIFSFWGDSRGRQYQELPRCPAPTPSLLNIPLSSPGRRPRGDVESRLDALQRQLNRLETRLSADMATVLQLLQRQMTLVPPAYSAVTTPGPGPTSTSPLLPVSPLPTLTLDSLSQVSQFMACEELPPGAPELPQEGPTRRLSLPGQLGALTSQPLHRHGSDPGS
Chain of Voltage-gated inwardly rectifying potassium channel KCNH2 (Q12809 whole entry): as above

For orientation: Ki means the equilibrium dissociation constant of an inhibitor or competing ligand from its target. Read a low Ki as a stronger hold on the target. The IC50 is the midpoint of a concentration-inhibition curve. A higher IC50 goes with weaker potency in that assay. In turn, `CCCOc1sc(C(=O)N2CCC(c3cccc(CN)c3)CC2)c(C)c1Br` registered an inhibition constant Ki in series [1] of 0.022 µM. Further, the results for the IC50 in series [2], in [3] and in series [5] were 2.5 µM, 4.7 µM and 1 µM, respectively. In addition, the metabolized at 20 min in series [4] was 6%; in series [6] it was 26%. In addition, the Stability in series [7] is given as 70%.

For orientation: inhibition means how much of the control response was suppressed. Low readings indicate a weak effect, high ones a strong effect. As to `CCCOc1sc(C(=O)N2[C@H]3CC[C@H]2CC(c2cc(CN)ccc2F)C3)c(C)c1Br` (some centres undefined), the values for the IC50 in series [2] and in [3] were 6.9 µM and 5.3 µM, respectively. Also, the inhibition at 10 µM in [8] was found to be 36%. Also, the metabolized at 20 min in [4] is 0%; in series [6], 7%. In series [9], the inhibition at 1 µM was found to be 14%. For the same molecule, the Stability in series [7] was determined as 86%.
